Screening data: PubChem, several laboratories
UPR CHOP act = activators of apoptotic CHOP UPR arm, primary screen, cell-based, CHO-CHOP luciferase reporter, luminescence, uHTS. UPR activation; percent of tunicamycin response over DMSO baseline. activation, % at 10 µM. 0.34% of 330,000 active;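 active means at 10 µM dose, activation of 40% or more, normalized to positive control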;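 further: 100% = tunicamycin at 10 µg/mL and 0% = DMSO alone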
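Material: CHO-CHOP cells, stable luciferase reporter of PERK-eIF2a-CHOP signalling; quantity: 500 reporter cells seeded per well; buffer or medium: F12 medium containing 10% fetal bovine serum; compound: one dose, 10 µM in 0.5% DMSO; incubation: 6 h compound treatment, 37 °C; measured by: Steady-Glo luciferase luminescence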
UPR XBP1 act = activators of adaptive XBP1 UPR arm, primary screen, cell-based, CHO-XBP1 luciferase reporter, luminescence, uHTS; IRE1-XBP1 UPR activation; percent of tunicamycin response, DMSO as zero; activation, % at 20 µM; 0.33% of 330,000 active;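 active means versus positive control, 20 µM dose yields 30% or more activation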;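 further: 100% = tunicamycin at 10 µg/mL and 0% = DMSO only wells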
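Material: CHO-XBP1 cells stably carrying IRE1-XBP1-driven luciferase reporter / Amount: 1000 cells per well / Compound: 20 µM, 1% DMSO / Times: 6 h treatment, 37 °C / Detection: luciferase luminescence / Measure: % activation of reporter signal versus tunicamycin and DMSO controls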
697 NFkB inh = inhibitors of PMA/ionomycin-induced NF-kB reporter, 697 cells, primary screen, B-cell NF-kB inhibitor project, cell-based, luminescence, uHTS. 697 B-cell NF-kB luciferase reporter, 16 h. 0.33% of 330,000 active. inhibition, % at 4 µM. AID 435022, 2010; in the data active means inhibition above about 35%
Jurkat NFkB inh = inhibitors of induced NF-kB luciferase reporter, primary screen, TCR NF-kB activation inhibitor project, cell-based, luminescence, uHTS; 0.53% of 330,000 active; inhibition, % at 4 µM; Jurkat, PMA/ionomycin-induced NF-kB luciferase reporter; in the data active means inhibition above about 50%
CHOP inh = inhibitors of CHOP promoter induction, primary screen, cell-based, unfolded protein response, luciferase reporter; CHO-K1 CHOP-promoter luciferase, tunicamycin-induced, 15-18 h; inhibition, % at 10 µM; 3.8% of 220,000 active; AID 2732, 2010;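 active means compounds that reduced the stress-induced luciferase reporter signal by more than about 70% of percent inhibition, limit read from the data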;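 further: 0% = tunicamycin plus vehicle and 100% = wells without tunicamycin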
* hit, by the source's call; . = no result given. The full list was thinned out, with hits kept by preference.

SMILES | UPR CHOP act | UPR XBP1 act | 697 NFkB inh | Jurkat NFkB inh | CHOP inh
O=C(CNC(=O)c1ccc(Br)o1)Nc1cccc(S(=O)(=O)N2CCCC2)c1 | 0 | -2 | -5 | 21 | .
COc1ccc(/C=N/NC(=O)Cc2csc(Nc3cccc(C(F)(F)F)c3)n2)c(OC)c1 | -1 | -9 | 11 | -2 | 95*
CCCn1c(=N)c(C(=O)NC2CCCC2)cc2c(=O)n3cccc(C)c3nc21 | -1 | -6 | 26 | -11 | -23
CC1(C)CC(=O)C(C2C3=C(CC(C)(C)CC3=O)Oc3ccc4ccccc4c32)C(=O)C1 (configuration not stated) | 2 | -1 | -2 | -50 | 77*
CCCCN1C2=NC(c3ccccc3)CN2c2ccccc21 (configuration not stated) | 1 | -1 | -10 | -3 | .
N/C(Cc1ccc([N+](=O)[O-])cc1)=N\OC(=O)C(c1ccccc1)c1ccccc1 | 3 | 0 | -6 | 3 | 83*
Cc1ccccc1CSCCNC(=O)COc1ccc(Cl)cc1 | 0 | -3 | 20 | 2 | 75*
CC(C)Oc1cc(NC(=O)CSCC(=O)Nc2cccc(C(F)(F)F)c2)c(Cl)cc1Cl | -1 | -4 | -11 | -1 | 100*
Nc1nc(Nc2ccc(Cl)cc2)nc(NCc2ccco2)c1[N+](=O)[O-] | 9 | 20 | -80 | -75 | 86*
Cc1c(Cl)cccc1N=C1SCCN1C(=O)CN1C(=O)NC2(CCCC2)C1=O | 3 | 2 | 15 | -7 | .
O=C(CCN1N=C(c2ccccc2)CCC1=O)NCC1CCCO1 (configuration not stated) | 0 | -4 | 0 | 3 | .
C=C(C)C1CC=C(C)/C(=N\NC(=O)CCC(=O)Nc2ccc(C)c(C)c2)C1 (configuration not stated) | 3 | -1 | 19 | 0 | 77*
NS(=O)(=O)c1ccc(CCNC(=O)C(=O)NCC2OCCN2S(=O)(=O)c2ccc(Cl)cc2)cc1 (configuration not stated) | 3 | -1 | 6 | 7 | .
CCOC(=O)c1c(NC(=O)CN2C(=O)NC3(CCC(C)CC3)C2=O)sc(C(=O)N(C)C)c1C (configuration not stated) | 1 | 0 | 14 | 0 | .
O=C(NC1CC1)c1ccc(CN(c2ccccc2)S(=O)(=O)c2ccccc2)cc1 | -1 | -5 | -7 | -6 | 0
Cc1ccc(C2(c3ccc(C)cc3)CC2C(=O)NCc2cccnc2)cc1 (configuration not stated) | -1 | -1 | 14 | 9 | 21
CCc1ccc(OCC(=O)N2CC(C(N)=O)Oc3ccccc32)cc1 (configuration not stated) | 2 | 6 | -7 | 1 | .
Cc1ccc(C(=O)c2cc([N+](=O)[O-])ccc2N2CCN(C)CC2)cc1 | -1 | 1 | -2 | 41 | -2
COC(=O)c1cc(C(=O)OCC(=O)N2CCCCC2)cc([N+](=O)[O-])c1 | -1 | -1 | 13 | 16 | .
O=C(N/N=C/c1cccs1)C(=O)Nc1cccc(Cl)c1 | 2 | 7 | -14 | -7 | 59
COc1ccc(C(=O)Nc2ccccc2-c2nnn(CC(=O)Nc3ccc4c(c3)OCCO4)n2)cc1 | -1 | 4 | -11 | -11 | 42
COc1ccc(/C=N/Nc2ccc([N+](=O)[O-])cc2)cc1O | 5 | -4 | 10 | -97 | .
CCSC1=N/C(=C\c2ccc3c(c2)OCO3)C(=O)S1 | 2 | 1 | -17 | -2 | 74*
O=C(NCc1ccco1)c1cc2cc3ccc(Cl)cc3nc2o1 | 4 | 0 | 25 | -4 | 80*
Cc1ccc(NC(=O)C(OC(=O)c2cc(C)oc2C)c2ccccc2)cc1 (configuration not stated) | 0 | -2 | 5 | 10 | 54
SMILES | UPR CHOP act | UPR XBP1 act | 697 NFkB inh | Jurkat NFkB inh | CHOP inh
COc1ccccc1NC(=O)NC1CC(=O)N(c2ccc3c(c2)OCCO3)C1 (configuration not stated) | -1 | -2 | -3 | -16 | .
Cc1ccc(C(=O)COC(=O)c2cn(-c3ccccc3)nc2-c2ccccc2)cc1[N+](=O)[O-] | 11 | 1 | -5 | 17 | 76*
CCCOP(=O)(OCCC)C(Nc1cccc(C(F)(F)F)c1)c1ccc(C)cc1 (configuration not stated) | -1 | -2 | 15 | -7 | 90*
CCN(C(=O)Cn1c(=O)oc2ccccc21)c1cccc(C)c1 | 0 | -2 | -22 | -6 | .
NC(=O)CC(NC(=O)Cc1cccc2ccccc12)c1ccc(NC2CCN(Cc3ccccc3)CC2)c([N+](=O)[O-])c1 (configuration not stated) | 1 | -1 | -20 | -11 | .
CC(C)(C)C(=O)NC(=S)NNC(=O)c1ccncc1 | -1 | -2 | 9 | -14 | 15
Nc1ccc(C23CC4CC(CC(C4)C2)C3)cc1 | -1 | 2 | -16 | -3 | 75*
CCCc1cc2c(=O)c(-c3ccc4c(c3)OCCO4)coc2cc1OC(=O)c1ccco1 | 4 | 1 | -186 | -89 | 5
OCCC1CN(Cc2cc(F)ccc2-n2cccn2)CCN1C1CCCC1 (configuration not stated) | 0 | -1 | 5 | 14 | 11
O=C(CCC(=O)OCCCC(F)(F)C(F)(F)F)Nc1ccc(Cl)cc1Cl | -4 | -3 | -4 | -6 | 80*
C=CCSC(=S)NC1CCS(=O)(=O)C1 (configuration not stated) | 7 | -6 | -10 | 0 | 70*
O=C(C1CCCN1S(=O)(=O)c1ccc(Cl)c(Cl)c1)N1CCOCC1 (configuration not stated) | -1 | 0 | -1 | -8 | -4
CN(C)S(=O)(=O)c1ccc(N2CCCC2)c(C(=O)Nc2nc3ccc(F)cc3s2)c1 | 11 | 30 | -22 | -30 | 17
CCO[C@H]1OC(C(=O)O)=C[C@@H](c2coc3ccccc3c2=O)[C@@H]1CCCO | 5 | -1 | 11 | 11 | .
Cc1nc(N2CCN(C)CC2)c2sc(=S)n(-c3ccccc3)c2n1 | 1 | 1 | -4 | -5 | -13
CCCn1nnc(NC(=O)/C=C/c2ccc(C(C)C)cc2)n1 | 1 | 1 | 4 | 4 | 1
COc1ccc(-c2cn3cccnc3n2)cc1NC(=O)c1ccc(Br)o1 | 1 | 4 | 8 | -2 | 86*
CC(C)c1ccc(/C=c2\sc3nc(-c4ccncc4)nn3c2=O)cc1 | 2 | 2 | -8 | -3 | 71*
O=C(Nc1ccc(Cn2cccn2)cc1)c1ccc(COc2ccc(Br)cc2)cc1 | 0 | 0 | -34 | -2 | -16
Cc1ccc(C)c(SCC(=O)OC/C(O)=C(\C#N)c2nc3ccccc3[nH]2)c1 | . | . | . | . | 95*
Cc1cc(C)c(C(=O)CN2C(=O)NC3(CCC(C)CC3)C2=O)cc1C (configuration not stated) | -1 | 6 | 0 | -2 | 32
COc1ccc2cc(C(C)C(=O)O)ccc2c1 (configuration not stated) | 1 | -9 | 10 | -7 | .
COc1ccc(C(=O)NCC(C)(C)SCc2c(C)cc(C)cc2C)cc1 | -2 | -3 | -9 | -2 | 73*
COC(=O)N/N=C/c1cn(Cc2ccccc2Cl)c2ccccc12 | 1 | -2 | 22 | 9 | 63
